# In ChEMBL document CHEMBL4689842, “EUbOPEN Chemogenomics Library wave 1” (2021):
# Tested on: U2OS
# Assay: Multiplex assay against U2OS
# Assay type: toxicity, cell-based
# Conditions: human
# Method in brief: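 Four dyes were applied at seeding to live cells: Hoechst33342, BioTracker Green Microtubule Cytoskeleton Dye, MitoTracker Red and Annexin V Alexa Fluor 680. Imaging after compound addition used a CQ1 microscope at 37°C and 5% CO2. CellPathfinder machine-learning gating then sorted cells into Hoechst high-intensity objects or normal cells, normal cells into healthy, pyknosed or fragmented nuclei, and pyknosed cells into mitotic or apoptotic, with tubulin, mitochondrial-mass and membrane-permeability phenotypes given as per cents of healthy-nucleus cells.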
# [1] = 12 h, 1 µM, compound concentration 1 uM, replicate 1
# [2] = 12 h, 1 µM, compound concentration 1 uM, replicate 2
# [3] = 12 h, 10 µM, compound concentration 10 uM, replicate 1
# [4] = 12 h, 10 µM, compound concentration 10 uM, replicate 2
# [5] = 24 h, 1 µM, compound concentration 1 uM, replicate 1
# [6] = 24 h, 1 µM, compound concentration 1 uM, replicate 2
# [7] = 24 h, 10 µM, compound concentration 10 uM, replicate 1
# [8] = 24 h, 10 µM, compound concentration 10 uM, replicate 2
# [9] = 48 h, 1 µM, compound concentration 1 uM, replicate 1
# [10] = 48 h, 1 µM, compound concentration 1 uM, replicate 2
# [11] = 48 h, 10 µM, compound concentration 10 uM, replicate 1
# [12] = 48 h, 10 µM, compound concentration 10 uM, replicate 2
smiles,measurement,setting,value
CC(C)OC(=O)N1CCC(Oc2ncnc3c2cnn3-c2ccc(S(C)(=O)=O)cc2F)CC1,Population Apoptotic (%),[1],57%
same,Population Fragmented Nuclei (%),[1],11%
same,Population Healthy Nuclei (%),[1],80%
same,Population Hoechst High Intensity Objects (%),[1],6%
same,Population Membrane Permeable-Phenotype (%),[1],6%
same,Population Mitochondria Different-Phenotype (%),[1],8%
same,Population Mitotic Cells (%),[1],42%
same,Population Normal (%),[1],93%
same,Population Pyknosed Nuclei (%),[1],7%
same,Population Tubulin-Different-Phenotype (%),[1],12%
same,Total Cell Count,[1],95
same,Population Apoptotic (%),[2],33%
same,Population Fragmented Nuclei (%),[2],5%
same,Population Healthy Nuclei (%),[2],91%
same,Population Hoechst High Intensity Objects (%),[2],7%
same,Population Membrane Permeable-Phenotype (%),[2],4%
same,Population Mitotic Cells (%),[2],66%
same,Population Normal (%),[2],92%
same,Population Pyknosed Nuclei (%),[2],3%
same,Population Tubulin-Different-Phenotype (%),[2],7%
same,Total Cell Count,[2],97
same,Population Apoptotic (%),[3],20%
same,Population Fragmented Nuclei (%),[3],11%
same,Population Healthy Nuclei (%),[3],77%
same,Population Hoechst High Intensity Objects (%),[3],6%
same,Population Membrane Permeable-Phenotype (%),[3],6%
same,Population Mitochondria Different-Phenotype (%),[3],19%
same,Population Mitotic Cells (%),[3],79%
same,Population Normal (%),[3],93%
same,Population Pyknosed Nuclei (%),[3],11%
same,Population Tubulin-Different-Phenotype (%),[3],24%
same,Total Cell Count,[3],221
same,Population Apoptotic (%),[4],18%
same,Population Fragmented Nuclei (%),[4],5%
same,Population Membrane Permeable-Phenotype (%),[4],0%
same,Population Mitochondria Different-Phenotype (%),[4],5%
same,Population Mitotic Cells (%),[4],81%
same,Population Pyknosed Nuclei (%),[4],16%
same,Population Tubulin-Different-Phenotype (%),[4],28%
same,Total Cell Count,[4],72
same,Population Apoptotic (%),[5],57%
same,Population Fragmented Nuclei (%),[5],10%
same,Population Healthy Nuclei (%),[5],83%
same,Population Hoechst High Intensity Objects (%),[5],6%
same,Population Membrane Permeable-Phenotype (%),[5],5%
same,Population Mitochondria Different-Phenotype (%),[5],5%
same,Population Mitotic Cells (%),[5],42%
same,Population Normal (%),[5],93%
same,Population Pyknosed Nuclei (%),[5],6%
same,Population Tubulin-Different-Phenotype (%),[5],11%
same,Total Cell Count,[5],123
same,Population Apoptotic (%),[6],50%
same,Population Fragmented Nuclei (%),[6],4%
same,Population Healthy Nuclei (%),[6],86%
same,Population Hoechst High Intensity Objects (%),[6],2%
same,Population Mitochondria Different-Phenotype (%),[6],4%
same,Population Mitotic Cells (%),[6],50%
same,Population Normal (%),[6],97%
same,Population Pyknosed Nuclei (%),[6],8%
same,Population Tubulin-Different-Phenotype (%),[6],9%
same,Total Cell Count,[6],116
same,Population Apoptotic (%),[7],20%
same,Population Fragmented Nuclei (%),[7],10%
same,Population Healthy Nuclei (%),[7],79%
same,Population Hoechst High Intensity Objects (%),[7],4%
same,Population Membrane Permeable-Phenotype (%),[7],1%
same,Population Mitochondria Different-Phenotype (%),[7],14%
same,Population Mitotic Cells (%),[7],79%
same,Population Normal (%),[7],95%
same,Population Pyknosed Nuclei (%),[7],10%
same,Population Tubulin-Different-Phenotype (%),[7],13%
same,Total Cell Count,[7],248
same,Population Apoptotic (%),[8],33%
same,Population Fragmented Nuclei (%),[8],5%
same,Population Healthy Nuclei (%),[8],87%
same,Population Hoechst High Intensity Objects (%),[8],2%
same,Population Mitochondria Different-Phenotype (%),[8],2%
same,Population Mitotic Cells (%),[8],66%
same,Population Normal (%),[8],97%
same,Population Pyknosed Nuclei (%),[8],6%
same,Population Tubulin-Different-Phenotype (%),[8],31%
same,Total Cell Count,[8],93
same,Population Apoptotic (%),[9],27%
same,Population Fragmented Nuclei (%),[9],6%
same,Population Healthy Nuclei (%),[9],83%
same,Population Hoechst High Intensity Objects (%),[9],4%
same,Population Membrane Permeable-Phenotype (%),[9],1%
same,Population Mitotic Cells (%),[9],72%
same,Population Normal (%),[9],95%
same,Population Pyknosed Nuclei (%),[9],9%
same,Population Tubulin-Different-Phenotype (%),[9],5%
same,Total Cell Count,[9],193
same,Population Apoptotic (%),[10],30%
same,Population Fragmented Nuclei (%),[10],5%
same,Population Healthy Nuclei (%),[10],88%
same,Population Hoechst High Intensity Objects (%),[10],2%
same,Population Membrane Permeable-Phenotype (%),[10],7%
same,Population Mitochondria Different-Phenotype (%),[10],10%
same,Population Mitotic Cells (%),[10],69%
same,Population Normal (%),[10],97%
same,Population Pyknosed Nuclei (%),[10],6%
same,Population Tubulin-Different-Phenotype (%),[10],9%
same,Total Cell Count,[10],199
same,Population Apoptotic (%),[11],35%
same,Population Fragmented Nuclei (%),[11],5%
same,Population Healthy Nuclei (%),[11],82%
same,Population Hoechst High Intensity Objects (%),[11],2%
same,Population Membrane Permeable-Phenotype (%),[11],2%
same,Population Mitochondria Different-Phenotype (%),[11],13%
same,Population Mitotic Cells (%),[11],64%
same,Population Normal (%),[11],97%
same,Population Pyknosed Nuclei (%),[11],11%
same,Population Tubulin-Different-Phenotype (%),[11],8%
same,Total Cell Count,[11],324
same,Population Apoptotic (%),[12],40%
same,Population Fragmented Nuclei (%),[12],3%
same,Population Healthy Nuclei (%),[12],92%
same,Population Hoechst High Intensity Objects (%),[12],1%
same,Population Mitochondria Different-Phenotype (%),[12],12%
same,Population Mitotic Cells (%),[12],60%
same,Population Normal (%),[12],98%
same,Population Pyknosed Nuclei (%),[12],3%
same,Population Tubulin-Different-Phenotype (%),[12],37%
same,Total Cell Count,[12],157
CC(C)NC(=O)N1CC[C@H](NC2=Nc3cc(F)ccc3N(CC(F)F)c3ccc(Cl)cc32)C1,Population Apoptotic (%),[1],50%
same,Population Fragmented Nuclei (%),[1],11%
same,Population Healthy Nuclei (%),[1],75%
same,Population Hoechst High Intensity Objects (%),[1],7%
same,Population Membrane Permeable-Phenotype (%),[1],7%
same,Population Mitochondria Different-Phenotype (%),[1],8%
same,Population Mitotic Cells (%),[1],50%
same,Population Normal (%),[1],92%
same,Population Pyknosed Nuclei (%),[1],13%
same,Population Tubulin-Different-Phenotype (%),[1],19%
same,Total Cell Count,[1],469
same,Population Apoptotic (%),[2],33%
same,Population Fragmented Nuclei (%),[2],5%
same,Population Healthy Nuclei (%),[2],89%
same,Population Hoechst High Intensity Objects (%),[2],9%
same,Population Membrane Permeable-Phenotype (%),[2],4%
same,Population Mitochondria Different-Phenotype (%),[2],18%
same,Population Mitotic Cells (%),[2],66%
same,Population Normal (%),[2],90%
same,Population Pyknosed Nuclei (%),[2],5%
same,Population Tubulin-Different-Phenotype (%),[2],14%
same,Total Cell Count,[2],293
same,Population Apoptotic (%),[3],47%
same,Population Fragmented Nuclei (%),[3],11%
same,Population Healthy Nuclei (%),[3],72%
same,Population Hoechst High Intensity Objects (%),[3],11%
same,Population Membrane Permeable-Phenotype (%),[3],4%
same,Population Mitochondria Different-Phenotype (%),[3],52%
same,Population Mitotic Cells (%),[3],52%
same,Population Normal (%),[3],88%
same,Population Pyknosed Nuclei (%),[3],15%
same,Population Tubulin-Different-Phenotype (%),[3],89%
same,Total Cell Count,[3],96
same,Population Apoptotic (%),[4],0%
same,Population Fragmented Nuclei (%),[4],6%
same,Population Healthy Nuclei (%),[4],81%
same,Population Hoechst High Intensity Objects (%),[4],13%
same,Population Membrane Permeable-Phenotype (%),[4],13%
same,Population Mitochondria Different-Phenotype (%),[4],63%
same,Population Mitotic Cells (%),[4],100%
same,Population Normal (%),[4],86%
same,Population Pyknosed Nuclei (%),[4],11%
same,Population Tubulin-Different-Phenotype (%),[4],58%
same,Total Cell Count,[4],62
same,Population Apoptotic (%),[5],53%
same,Population Fragmented Nuclei (%),[5],9%
same,Population Healthy Nuclei (%),[5],78%
same,Population Hoechst High Intensity Objects (%),[5],6%
same,Population Membrane Permeable-Phenotype (%),[5],10%
same,Population Mitochondria Different-Phenotype (%),[5],28%
same,Population Mitotic Cells (%),[5],46%
same,Population Normal (%),[5],93%
same,Population Pyknosed Nuclei (%),[5],12%
same,Population Tubulin-Different-Phenotype (%),[5],21%
same,Total Cell Count,[5],453
same,Population Apoptotic (%),[6],50%
same,Population Fragmented Nuclei (%),[6],5%
same,Population Healthy Nuclei (%),[6],88%
same,Population Membrane Permeable-Phenotype (%),[6],6%
same,Population Mitochondria Different-Phenotype (%),[6],19%
same,Population Mitotic Cells (%),[6],50%
same,Population Pyknosed Nuclei (%),[6],5%
same,Population Tubulin-Different-Phenotype (%),[6],9%
same,Total Cell Count,[6],281
same,Population Apoptotic (%),[7],56%
same,Population Fragmented Nuclei (%),[7],14%
same,Population Healthy Nuclei (%),[7],61%
same,Population Hoechst High Intensity Objects (%),[7],6%
same,Population Membrane Permeable-Phenotype (%),[7],15%
same,Population Mitochondria Different-Phenotype (%),[7],61%
same,Population Mitotic Cells (%),[7],43%
same,Population Normal (%),[7],93%
same,Population Pyknosed Nuclei (%),[7],23%
same,Population Tubulin-Different-Phenotype (%),[7],79%
same,Total Cell Count,[7],112
same,Population Apoptotic (%),[8],83%
same,Population Fragmented Nuclei (%),[8],13%
same,Population Healthy Nuclei (%),[8],73%
same,Population Hoechst High Intensity Objects (%),[8],10%
same,Population Membrane Permeable-Phenotype (%),[8],6%
same,Population Mitochondria Different-Phenotype (%),[8],57%
same,Population Mitotic Cells (%),[8],16%
same,Population Normal (%),[8],90%
same,Population Pyknosed Nuclei (%),[8],13%
same,Population Tubulin-Different-Phenotype (%),[8],51%
same,Total Cell Count,[8],75
same,Population Apoptotic (%),[9],52%
same,Population Fragmented Nuclei (%),[9],10%
same,Population Healthy Nuclei (%),[9],77%
same,Population Membrane Permeable-Phenotype (%),[9],3%
same,Population Mitochondria Different-Phenotype (%),[9],23%
same,Population Mitotic Cells (%),[9],47%
same,Population Pyknosed Nuclei (%),[9],11%
same,Population Tubulin-Different-Phenotype (%),[9],23%
same,Total Cell Count,[9],499
same,Population Apoptotic (%),[10],25%
same,Population Fragmented Nuclei (%),[10],4%
same,Population Healthy Nuclei (%),[10],87%
same,Population Hoechst High Intensity Objects (%),[10],6%
same,Population Membrane Permeable-Phenotype (%),[10],10%
same,Population Mitochondria Different-Phenotype (%),[10],26%
same,Population Mitotic Cells (%),[10],75%
same,Population Normal (%),[10],93%
same,Population Pyknosed Nuclei (%),[10],7%
same,Population Tubulin-Different-Phenotype (%),[10],22%
same,Total Cell Count,[10],259
same,Population Apoptotic (%),[11],82%
same,Population Fragmented Nuclei (%),[11],23%
same,Population Healthy Nuclei (%),[11],47%
same,Population Hoechst High Intensity Objects (%),[11],6%
same,Population Membrane Permeable-Phenotype (%),[11],20%
same,Population Mitochondria Different-Phenotype (%),[11],44%
same,Population Mitotic Cells (%),[11],17%
same,Population Normal (%),[11],93%
same,Population Pyknosed Nuclei (%),[11],29%
same,Population Tubulin-Different-Phenotype (%),[11],76%
same,Total Cell Count,[11],160
same,Population Apoptotic (%),[12],69%
same,Population Fragmented Nuclei (%),[12],13%
same,Population Healthy Nuclei (%),[12],60%
same,Population Hoechst High Intensity Objects (%),[12],13%
same,Population Membrane Permeable-Phenotype (%),[12],41%
same,Population Mitochondria Different-Phenotype (%),[12],61%
same,Population Mitotic Cells (%),[12],30%
same,Population Normal (%),[12],86%
same,Population Pyknosed Nuclei (%),[12],25%
same,Population Tubulin-Different-Phenotype (%),[12],58%
same,Total Cell Count,[12],115
